The subject of experiment [1] is Saccharomyces cerevisiae. The experiment in a line: Binding affinity to Rce1p in yeast membrane at 15 uM measured 20 mins post irradiation by pull-down-Western blot analysis. It counts as cell membranes. The procedure, abridged: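 Biotinylated probes at 15 μM were mixed with membranes (0.25 μg/μL) from the RCE1-HA rce1Δ ste24Δ yeast strain in 100 mM Hepes, 5 mM MgCl2, pH 7.5. Samples were irradiated at 2537 Å for 20 min at 4 °C. Protein was precipitated and pulled down on streptavidin for 4 h at 4 °C, then separated by 12% SDS-PAGE. Detection was by anti-HA Western blot with ECL, followed by densitometry.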
A general note: Immunoblotting shows a protein as a band on a membrane.

The test system of experiment [2] is Saccharomyces cerevisiae. Put plainly: Ratio of Vmax to Km for Rce1p in yeast membrane assessed as release of -K(Dnp)IM tripeptide measured per mg protein by fluorescence-based proteolytic assay. It counts as cell membranes. The procedure, abridged: (§1)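 Enzyme was carbonate-washed membranes from S. cerevisiae overexpressing HA-tagged yeast Rce1p as the sole CAAX protease. Membranes were preincubated 10 min at 30 °C, then added to the Abz/Dnp fluorogenic farnesyl peptide: 10 concentrations, 0–45 or 0–50 μM final, 0.25 mg/mL membrane protein, Hepes/MgCl2 pH 7.5. Fluorescence (340/420 nm) was read every 30–60 s for 1 h at 30 °C. RFU were converted to product using a trypsin standard curve to give KM and Vmax. Runs were done in two or five replicates.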

The test system of experiment [3] is Saccharomyces cerevisiae. The experiment in a line: Activity of Rce1p in yeast membrane assessed as release of -K(Dnp)IM tripeptide measured per mg protein by fluorescence-based proteolytic assay. It counts as cell membranes. The procedure, abridged: as §1
For experiment [4], the system named is Saccharomyces cerevisiae. The experiment in a line: Competitive binding affinity to Rce1p active site in yeast membrane at 15 uM measured 30 mins post irradiation by Western blot analysis in presence of 50 uM Abz-KSKTKC(Fr)K(Dnp)IM. It counts as cell membranes. The essentials:
(§2)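 RCE1-HA membranes (0.25 μg/μL) were irradiated at 2537 Å with 15 μM probe for 30 min at 4 °C. The non-photoreactive farnesylated substrate was present at 50 or 100 μM, in Hepes/MgCl2 pH 7.5. Samples were taken through streptavidin pull-down, SDS-PAGE, anti-HA Western blot with ECL, and densitometry across four replicate experiments.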

Experiment [5] concerns Saccharomyces cerevisiae. Put plainly: Binding affinity to Rce1p in yeast membrane at 15 uM measured 30 mins post irradiation by Western blot analysis. It counts as cell membranes. The essentials: (§3)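 Probe at 15 μM was irradiated at 2537 Å for 30 min at 4 °C in Hepes/MgCl2 pH 7.5, or left unirradiated. Membranes (0.25 μg/μL) came from RCE1-HA or Rce1p-lacking (rce1Δ ste24Δ) yeast strains. This was followed by streptavidin pull-down, SDS-PAGE and anti-HA Western blot with ECL detection.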

Experiment [6] has as its system Saccharomyces cerevisiae. The experiment in a line: Competitive binding affinity to Rce1p active site in yeast membrane at 15 uM measured 30 mins post irradiation by Western blot analysis in presence of 100 uM Abz-KSKTKC(Fr)K(Dnp)IM. It counts as cell membranes. The essentials:
as §2

Experiment [7] relates to Saccharomyces cerevisiae. The experiment in a line: Binding affinity to rce1/ste24-deficient yeast cell membrane at 15 uM after 30 mins by Western blot analysis. The essentials:
as §3

The subject of experiment [8] is Saccharomyces cerevisiae. The experiment in a line: Binding affinity to Rce1p in yeast membrane at 15 uM measured 30 mins post irradiation by time-course experiment. It counts as cell membranes. The procedure, abridged: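 Time course: RCE1-HA membranes (0.25 μg/μL) were irradiated at 2537 Å and 4 °C with 15 μM probe for 10–60 min, in 100 mM Hepes, 5 mM MgCl2, pH 7.5. Labelled protein was taken through streptavidin pull-down, SDS-PAGE and anti-HA Western blotting.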

Experiment [9] deals with Saccharomyces cerevisiae. Put plainly: Binding affinity to rce1/ste24-deficient yeast cell membrane at 15 uM measured 30 mins post irradiation by Western blot analysis. The procedure, abridged: as §3
The test system of experiment [10] is Saccharomyces cerevisiae. The experiment in a line: Activity of Rce1p in yeast membrane assessed as formation of Biotin-PEG3-KSK-Bpa-KC(Fr) at 20 uM after 4 hrs by RP-HPLC analysis. It counts as cell membranes. The procedure, abridged:
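Probe diluted to 20 or 40 μM in 100 mM Hepes, 5 mM MgCl2, pH 7.5. Carbonate-washed yeast membranes containing Rce1p were added to 0.25 mg/mL total protein and incubated at 35 °C for about 4 h. Material was cleaned up on C18 reversed-phase cartridges and analysed by C18 RP-HPLC with diode-array detection at 220 and 349 nm. Product identity was checked by ESI-MS/MS.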

Experiment [11] has as its system Saccharomyces cerevisiae. The experiment in a line: Binding affinity to Rce1p in yeast membrane at 15 uM after 30 mins by Western blot analysis. It counts as cell membranes. The essentials:
as §3

The text below walks through data of ChEMBL document CHEMBL2203008, “Photoaffinity labeling of Ras converting enzyme using peptide substrates that incorporate benzoylphenylalanine (Bpa) residues: improved labeling and structural implications” (Bioorg Med Chem, 2011).

Calls of active or inactive are those of the source. No cut-off for these calls is given here. Starred links: 1 amine or outer side, 2 acyl side, 3 side chain; linkers in the order of their positions; H or OH if unused. Non-standard residues stand in square brackets, D forms with d. Residues, ends and D or L forms follow the SMILES beside them. *: point of attachment. X5 = O=C1N[C@H]2[C@H](CS[C@H]2CCCCC(=O)OCCOCCOCCN([C@@H](Cc2ccc(C(=O)c3ccccc3)cc2)C(=O)[*:2])[*:1])N1; X1 = NCCCC[C@@H](C(=O)[*:2])N(CCOCCOCCOC(=O)CCCC[C@@H]1SC[C@@H]2NC(=O)N[C@@H]21)[*:1]; Lys(Dde) = CC(NCCCC[C@H](N)C(=O)O)=C1C(=O)CC(C)(C)CC1=O; X4 = O=C1N[C@H]2[C@H](CS[C@H]2CCCCC(=O)OCCOCCOCCOCN*)N1; X2 = C/C(=C\C*)CC/C=C(\C)COCc1cccc(C(=O)c2ccccc2)c1; Bpa = N[C@@H](Cc1ccc(C(=O)c2ccccc2)cc1)C(=O)O; Dnp = O=[N+]([O-])c1ccc(*)c([N+](=O)[O-])c1; X3 = C/C(=C\C*)COCc1cccc(C(=O)c2ccccc2)c1; Farnesyl = CC(C)=CCC/C(C)=C/CC/C(C)=C/C*; Suc = O=C(CCC(=O)[*:2])[*:1]; 2Abz = Nc1ccccc1C(=O)O

As to `CC[C@H](C)[C@H](NC(=O)[C@@H](NC(=O)[C@H](CSC/C=C(\C)CC/C=C(\C)CCC=C(C)C)NC(=O)[C@H](CCCCN)NC(=O)[C@@H](NC(=O)[C@H](Cc1ccc(C(=O)c2ccccc2)cc1)NC(=O)[C@H](CO)NC(=O)[C@H](CCCCN)NCCOCCOCCOC(=O)CCCC[C@@H]1SC[C@@H]2NC(=O)N[C@@H]21)[C@@H](C)O)C(C)C)C(=O)N[C@@H](CCSC)C(=O)O` (H-[X1]S[Bpa]TKC(Farnesyl)VIM-OH), the result with Saccharomyces cerevisiae [1] was Active.
The term Km denotes the concentration of substrate that gives half-maximal velocity. What is called Vmax is the top rate of the reaction or transport when substrate is in excess. `CC[C@H](C)[C@H](NC(=O)[C@H](CCCCNc1ccc([N+](=O)[O-])cc1[N+](=O)[O-])NC(=O)[C@H](CSC/C=C(\C)CC/C=C(\C)CCC=C(C)C)NC(=O)[C@H](CCCCN)NC(=O)[C@@H](NC(=O)[C@H](CCCCN)NC(=O)[C@H](CO)NC(=O)[C@H](CCCCN)NC(=O)c1ccccc1N)[C@@H](C)O)C(=O)N[C@@H](CCSC)C(=O)O` (H-[2Abz]KSKTKC(Farnesyl)K(Dnp)IM-OH): the Vmax/Km in the experiment with Saccharomyces cerevisiae [2] amounted to 8.6 ×10⁻⁴ L/min. Moreover, in the experiment on Saccharomyces cerevisiae [3], the Km was determined as 6.4 µM and the maximum rate (Vmax) was found to be 5.6 nmol/min/mg.
Regarding `CC[C@H](C)[C@H](NC(=O)[C@@H](NC(=O)[C@H](CSC/C=C(\C)CC/C=C(\C)CCC=C(C)C)NC(=O)[C@H](CCCCN)NC(=O)[C@@H](NC(=O)[C@H](CCCCN)NC(=O)[C@H](CO)NC(=O)[C@H](Cc1ccc(C(=O)c2ccccc2)cc1)NCCOCCOCCOC(=O)CCCC[C@@H]1SC[C@@H]2NC(=O)N[C@@H]21)[C@@H](C)O)C(C)C)C(=O)N[C@@H](CCSC)C(=O)O` (H-[X5]SKTKC(Farnesyl)VIM-OH), in the experiment on Saccharomyces cerevisiae [1], the result was Active.
Turning to `CC[C@H](C)[C@H](NC(=O)[C@H](CCCCNc1ccc([N+](=O)[O-])cc1[N+](=O)[O-])NC(=O)[C@H](CSC/C=C(\C)COCc1cccc(C(=O)c2ccccc2)c1)NC(=O)[C@H](CCCCN)NC(=O)[C@@H](NC(=O)[C@H](CCCCN)NC(=O)[C@H](CO)NC(=O)[C@H](CCCCN)NC(=O)[C@H](CCCCNC(C)=C1C(=O)CC(C)(C)CC1=O)NC(=O)CCC(=O)NCOCCOCCOCCOC(=O)CCCC[C@@H]1SC[C@@H]2NC(=O)N[C@@H]21)[C@@H](C)O)C(=O)N[C@@H](CCSC)C(=O)O` ({X4-Suc}-[Lys(Dde)]KSKTKC(X3)K(Dnp)IM-OH), in the experiment with Saccharomyces cerevisiae [1], the outcome was Active.
On to `CC[C@H](C)[C@H](NC(=O)[C@H](CCCCNc1ccc([N+](=O)[O-])cc1[N+](=O)[O-])NC(=O)[C@H](CSC/C=C(\C)COCc1cccc(C(=O)c2ccccc2)c1)NC(=O)[C@H](CCCCN)NC(=O)[C@@H](NC(=O)[C@H](CCCCN)NC(=O)[C@H](CO)NC(=O)[C@H](CCCCN)NC(=O)c1ccccc1N)[C@@H](C)O)C(=O)N[C@@H](CCSC)C(=O)O` (H-[2Abz]KSKTKC(X3)K(Dnp)IM-OH), for which the Vmax/Km in the experiment with Saccharomyces cerevisiae [2] came to 4.8 ×10⁻⁵ L/min. Besides, in the experiment with Saccharomyces cerevisiae [3], the Michaelis-Menten constant (Km) was 1.9 µM and the maximal velocity (Vmax) was 0.093 nmol/min/mg.
Consider `CC[C@H](C)[C@H](NC(=O)[C@@H](NC(=O)[C@H](CSC/C=C(\C)CC/C=C(\C)CCC=C(C)C)NC(=O)[C@H](CCCCN)NC(=O)[C@H](Cc1ccc(C(=O)c2ccccc2)cc1)NC(=O)[C@H](CCCCN)NC(=O)[C@H](CO)NC(=O)[C@H](CCCCN)NCCOCCOCCOC(=O)CCCC[C@@H]1SC[C@@H]2NC(=O)N[C@@H]21)C(C)C)C(=O)N[C@@H](CCSC)C(=O)O` (H-[X1]SK[Bpa]KC(Farnesyl)VIM-OH), for which the Activity turned out to be 84% with Saccharomyces cerevisiae [4] and 7% in the experiment with Saccharomyces cerevisiae [6]. The outcome in the experiment on Saccharomyces cerevisiae [5], in the experiment on Saccharomyces cerevisiae [1], with Saccharomyces cerevisiae [8] and in the experiment with Saccharomyces cerevisiae [10] was Active. For the same compound, the result with Saccharomyces cerevisiae [7], in the experiment on Saccharomyces cerevisiae [9] and with Saccharomyces cerevisiae [11] was inactive.
As for `CC[C@H](C)[C@H](NC(=O)[C@H](CCCCNc1ccc([N+](=O)[O-])cc1[N+](=O)[O-])NC(=O)[C@H](CSC/C=C(\C)CC/C=C(\C)COCc1cccc(C(=O)c2ccccc2)c1)NC(=O)[C@H](CCCCN)NC(=O)[C@@H](NC(=O)[C@H](CCCCN)NC(=O)[C@H](CO)NC(=O)[C@H](CCCCN)NC(=O)[C@H](CCCCNC(C)=C1C(=O)CC(C)(C)CC1=O)NC(=O)CCC(=O)NCOCCOCCOCCOC(=O)CCCC[C@@H]1SC[C@@H]2NC(=O)N[C@@H]21)[C@@H](C)O)C(=O)N[C@@H](CCSC)C(=O)O` ({X4-Suc}-[Lys(Dde)]KSKTKC(X2)K(Dnp)IM-OH), the result in the experiment with Saccharomyces cerevisiae [1] was Active.
Regarding `CC[C@H](C)[C@H](NC(=O)[C@@H](NC(=O)[C@H](CSC/C=C(\C)CC/C=C(\C)CCC=C(C)C)NC(=O)[C@H](CCCCN)NC(=O)[C@@H](NC(=O)[C@H](CCCCN)NC(=O)[C@H](Cc1ccc(C(=O)c2ccccc2)cc1)NC(=O)[C@H](CCCCN)NCCOCCOCCOC(=O)CCCC[C@@H]1SC[C@@H]2NC(=O)N[C@@H]21)[C@@H](C)O)C(C)C)C(=O)N[C@@H](CCSC)C(=O)O` (H-[X1][Bpa]KTKC(Farnesyl)VIM-OH), the outcome with Saccharomyces cerevisiae [1] was Active.
